Source: article PMC4238911 (Cancer chemotherapy and pharmacology, 2011)
Where two headings read alike, the source gives them in different places.

What was measured:
TrkB = TrkB (Homo sapiens, UniProt Q16620); assay type: cell-based
[1] = tested on: refractory high-risk neuroblastoma; experiment: Tumor response; assay type: in vivo, human
In short: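 Children received the oral test compound BID, 5 of 7 days, in 28-day cycles at 25–120 mg/M2/dose (3 + 3 escalation). Response was assessed after cycles 1, 2, 4 and 8, then every 4th cycle. Scoring used NANT criteria (modified International Neuroblastoma Response Criteria), with RECIST for measurable CT/MRI tumor and Curie score for MIBG lesions.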

[2] = tested on: JAK2-mutated (JAK2^V617F) myelofibrosis; conditions: 22 patients; cited from earlier work
[3] = previous trials; cited from earlier work
Trk kinase domain = conditions: cited from earlier work
clinical = conditions: human, in vivo, po
[4] = Plasma pharmacokinetics of lestaurtinib; conditions: human, po
[5] = subjects of N = 46, all dose levels
[6] = the other subject with mixed response, complete marrow response

Sequence of TrkB (Q16620 32-822, species assumed): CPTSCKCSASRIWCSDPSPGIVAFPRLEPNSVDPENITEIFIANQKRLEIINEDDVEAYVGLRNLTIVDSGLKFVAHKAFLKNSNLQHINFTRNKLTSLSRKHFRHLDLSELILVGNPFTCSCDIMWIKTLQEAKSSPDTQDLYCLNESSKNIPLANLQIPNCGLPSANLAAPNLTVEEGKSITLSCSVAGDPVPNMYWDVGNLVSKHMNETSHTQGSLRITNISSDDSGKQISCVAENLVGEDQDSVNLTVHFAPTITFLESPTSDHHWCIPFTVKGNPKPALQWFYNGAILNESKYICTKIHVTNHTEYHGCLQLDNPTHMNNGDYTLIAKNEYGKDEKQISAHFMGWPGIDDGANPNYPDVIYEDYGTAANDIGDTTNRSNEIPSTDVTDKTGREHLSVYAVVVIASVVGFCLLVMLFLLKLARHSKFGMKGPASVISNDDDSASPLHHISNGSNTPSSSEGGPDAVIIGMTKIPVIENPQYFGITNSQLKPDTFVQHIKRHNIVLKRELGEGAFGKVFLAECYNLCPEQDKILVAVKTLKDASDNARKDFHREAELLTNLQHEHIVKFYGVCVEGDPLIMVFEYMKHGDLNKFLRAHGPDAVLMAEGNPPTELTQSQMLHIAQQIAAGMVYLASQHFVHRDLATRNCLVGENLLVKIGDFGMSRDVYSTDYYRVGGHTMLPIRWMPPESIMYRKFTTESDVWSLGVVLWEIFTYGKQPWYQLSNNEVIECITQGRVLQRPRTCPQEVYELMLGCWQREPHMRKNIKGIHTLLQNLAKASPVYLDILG

C[C@]12O[C@H](C[C@]1(O)CO)n1c3ccccc3c3c4c(c5c6ccccc6n2c5c31)CNC4=O [lestaurtinib, Lestaurtinib]
Plasma inhibition of phospho-TrkB activity (TrkB; 1 h post-dosing, 120 mg/M^2): uniform inhibition | Inhibition of phosphorylation of TrkB by immunoblotting (TrkB; plasma 1 h after lestaurtinib, days 5 and 26, all ten dose levels, 31 subjects): evident only in cells exposed to plasma from subjects treated at dose levels ≥ 6 | Sustained suppression of TrkB phosphorylation (TrkB; pre-drug/trough plasma samples, twice daily dosing): not evident | Duration of prolonged control of disease, median ([1]; 10 of 26 subjects at doses ≥ 70 mg/M^2/dose BID, range 5–28): 10 cycles | Response/SD > 5 months ([1]; dose level 1–3, of total subjects at these dose levels): 0/9 (total subjects at dose levels 1–3) | Response/SD > 5 months ([1]; dose level 4–5 (2 SD)): 2/22 (2 SD) | Response/SD > 5 months ([1]; dose level 5a–8 (2 PR, 2 Mixed, 4 SD)): 8/16 (2 PR, 2 Mixed, 4 SD) | Subjects who maintained a response or SD for at least 5 cycles ([1]; dose levels > 5, 10 of 26 subjects): 38.5% | Patients who maintained a response or SD ([1]; dose levels ≥ 5a, 8/16): 50% | Duration of maintained response or SD, median ([1]; dose levels ≥ 5a, 8/16 patients): 10 months | Subjects with prolonged control of disease ([1]; doses ≥ 70 mg/M^2/dose BID, 10 of 26 subjects): 38.5% | Duration of prolonged stable disease, median ([1]; nine subjects at dose levels ≥ 5): 6 cycles | Marrow tumor content after treatment ([1]; one subject with prolonged stable disease, decreased from 75): 2% | Urine catecholamine response: reduction in HVA ([1]; second subject with PR): 15% | Urine catecholamine response: reduction in VMA ([1]; second subject with PR): 44% | Duration of prolonged stable disease, median ([1]; six subjects, range 5–13): 7 cycles | Number of treatment courses prior to PD: ≥17 months ([1]; subjects of 46): 3/46 | Number of treatment courses prior to PD: 11–16 months ([1]; subjects of 46, one of 3 stopped therapy after 13 cycles due to toxicity): 3 ^b/46 | Number of treatment courses prior to PD: 4–10 months ([1]; subjects of 46, one of 11 stopped therapy after 5 cycles due to toxicity): 11 ^a/46 | Best overall response: Mixed [1, 5]: 3/46 | Best overall response: PR [1, 5]: 2/46 | Best overall response: Progressive disease [1, 5]: 21/46 | Best overall response: Stable disease [1, 5]: 20/46 | Urine catecholamines: reduction in HVA [1, 6]: 15% | Urine catecholamines: reduction in VMA [1, 6]: 45% | Median duration of response [2]: 14 months | Overall response rate [2]: 27% | Patients with grade 1/2 elevated LFTs possibly related to lestaurtinib [3]: ≤ 30% | Concentration that competitively inhibits ATP binding to the Trk kinase domain (Trk kinase domain): nanomolar concentrations | AUC(0-t) (clinical; 25 mg/m2): 29500 ng·h/mL | Tmax (clinical; 25 mg/m2): 1.5 h | half-life (clinical; 25 mg/m2): 10.5 ± 3.6 h | AUC(0-t) (clinical; 35 mg/m2): 37500 ng·h/mL | Cmax (clinical; 35 mg/m2): 3390 ng/mL | Tmax (clinical; 35 mg/m2): 2 h | half-life (clinical; 35 mg/m2): 7 h | Cmax (clinical; 45 mg/m2): 3060 ng/mL | half-life (clinical; 45 mg/m2): 4.5 ± 1.2 h | AUC(0-t) (clinical; 55 mg/m2): 34900 ng·h/mL | Tmax (clinical; 55 mg/m2): 1 h | half-life (clinical; 55 mg/m2): 6 ± 3.4 h | AUC(0-inf) (clinical; 62.5 mg/m2): 28900 ng·h/mL | Cmax (clinical; 62.5 mg/m2): 4500 ng/mL | half-life (clinical; 62.5 mg/m2): 4.3 ± 0.9 h | Tmax (clinical; 70 mg/m2): 1 h | half-life (clinical; 70 mg/m2): 3.6 ± 1.4 h | AUC(0-inf) (clinical; 77.5 mg/m2): 54800 ng·h/mL | AUC(0-t) (clinical; 77.5 mg/m2): 47500 ng·h/mL | half-life (clinical; 77.5 mg/m2): 8.2 h | AUC(0-t) (clinical; 85 mg/m2): 15500 ng·h/mL | half-life (clinical; 85 mg/m2): 3.9 h | AUC(0-inf) (clinical; 92.5 mg/m2): 51500 ng·h/mL | half-life (clinical; 92.5 mg/m2): 4.3 h | Cmax (clinical; 120 mg/m2): 3510 ng/mL | half-life (clinical; 120 mg/m2): 7.9 h | Tmax [4]: 1 to 2 h | AUC(0-inf) ([4]; 25 mg/m2): 39500 ng·h/mL | Cmax ([4]; 25 mg/m2): 2400 ng/mL | AUC(0-inf) ([4]; 35 mg/m2): 41300 ng·h/mL | AUC(0-inf) ([4]; 45 mg/m2): 16400 ng·h/mL | AUC(0-t) ([4]; 45 mg/m2): 15900 ng·h/mL | Tmax ([4]; 45 mg/m2): 1 h | AUC(0-inf) ([4]; 55 mg/m2): 40800 ng·h/mL | Cmax ([4]; 55 mg/m2): 4900 ng/mL | AUC(0-t) ([4]; 62.5 mg/m2): 26600 ng·h/mL | Tmax ([4]; 62.5 mg/m2): 1 h | AUC(0-inf) ([4]; 70 mg/m2): 15800 ng·h/mL | AUC(0-t) ([4]; 70 mg/m2): 15000 ng·h/mL | Cmax ([4]; 70 mg/m2): 3810 ng/mL | Cmax ([4]; 77.5 mg/m2): 3680 ng/mL | Tmax ([4]; 77.5 mg/m2): 2 h | AUC(0-inf) ([4]; 85 mg/m2): 15600 ng·h/mL | Cmax ([4]; 85 mg/m2): 3460 ng/mL | Tmax ([4]; 85 mg/m2): 1 h | AUC(0-t) ([4]; 92.5 mg/m2): 37100 ng·h/mL | Cmax ([4]; 92.5 mg/m2): 8740 ng/mL | Tmax ([4]; 92.5 mg/m2): 1 h | AUC(0-inf) ([4]; 120 mg/m2): 39500 ng·h/mL | AUC(0-t) ([4]; 120 mg/m2): 34900 ng·h/mL | Tmax ([4]; 120 mg/m2): 1.5 h | Subjects with transaminase elevation grade 3/4 or dose limiting (5 subjects, all dose levels): 11% | MTD (10 dose levels, 25–120 mg/M^2/dose BID): no MTD was defined | Subjects with transaminase elevation grade 1/2 (30 subjects, all dose levels): 64% | Subjects with reversible pancreatitis (grade 2) (after prolonged treatment at higher dose levels): 3 subjects | Hematologic DLTs (all dose levels): no hematologic DLTs identified | # subjects with DLT during course 1 (dose level 4, 55 mg/M^2/dose BID, 7 subjects entered): 7 (1) | # subjects with DLT during course 1 (dose level 5, 70 mg/M^2/dose BID, 10 subjects entered): 10 (2) | # subjects with DLT during course 1 (dose level 8, 120 mg/M^2/dose BID, 6 subjects entered): 6 (1) | Subjects who came off study for toxicity (of 47 enrolled): three
